Source: ChEMBL document CHEMBL4020721 (Eur J Med Chem, 2017)

Key:
CYP2C9 = CYP2C9 (Homo sapiens, UniProt P11712); assay: Time dependent irreversible inhibition of CYP2C9 in human liver microsomes at 10 uM preincubated with compound followed by NADPH addition by LC-MS/MS analysis; format: ADME; conditions: liver microsomes
Procedure, shortened: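 HLM (0.2 mg/ml) with 10 µM compound were preincubated 0, 5, 10 or 20 min at 37°C with 1 mM NADPH or PBS. Substrate cocktail (halved concentrations) plus NADPH was then added for 10 min. Metabolites were measured by LC-MS/MS. Kobs is the slope of relative activity versus preincubation time.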

[1] = biological target: Hepatocyte growth factor receptor (Homo sapiens, UniProt P08581); assay: Inhibition of c-MET (unknown origin) using TK substrate-biotin peptide as substrate preincubated for 5 to 10 mins followed by ATP addition measured after 30 mins by HTRF assay
Hepatocyte growth factor receptor, sequence (P08581 whole entry): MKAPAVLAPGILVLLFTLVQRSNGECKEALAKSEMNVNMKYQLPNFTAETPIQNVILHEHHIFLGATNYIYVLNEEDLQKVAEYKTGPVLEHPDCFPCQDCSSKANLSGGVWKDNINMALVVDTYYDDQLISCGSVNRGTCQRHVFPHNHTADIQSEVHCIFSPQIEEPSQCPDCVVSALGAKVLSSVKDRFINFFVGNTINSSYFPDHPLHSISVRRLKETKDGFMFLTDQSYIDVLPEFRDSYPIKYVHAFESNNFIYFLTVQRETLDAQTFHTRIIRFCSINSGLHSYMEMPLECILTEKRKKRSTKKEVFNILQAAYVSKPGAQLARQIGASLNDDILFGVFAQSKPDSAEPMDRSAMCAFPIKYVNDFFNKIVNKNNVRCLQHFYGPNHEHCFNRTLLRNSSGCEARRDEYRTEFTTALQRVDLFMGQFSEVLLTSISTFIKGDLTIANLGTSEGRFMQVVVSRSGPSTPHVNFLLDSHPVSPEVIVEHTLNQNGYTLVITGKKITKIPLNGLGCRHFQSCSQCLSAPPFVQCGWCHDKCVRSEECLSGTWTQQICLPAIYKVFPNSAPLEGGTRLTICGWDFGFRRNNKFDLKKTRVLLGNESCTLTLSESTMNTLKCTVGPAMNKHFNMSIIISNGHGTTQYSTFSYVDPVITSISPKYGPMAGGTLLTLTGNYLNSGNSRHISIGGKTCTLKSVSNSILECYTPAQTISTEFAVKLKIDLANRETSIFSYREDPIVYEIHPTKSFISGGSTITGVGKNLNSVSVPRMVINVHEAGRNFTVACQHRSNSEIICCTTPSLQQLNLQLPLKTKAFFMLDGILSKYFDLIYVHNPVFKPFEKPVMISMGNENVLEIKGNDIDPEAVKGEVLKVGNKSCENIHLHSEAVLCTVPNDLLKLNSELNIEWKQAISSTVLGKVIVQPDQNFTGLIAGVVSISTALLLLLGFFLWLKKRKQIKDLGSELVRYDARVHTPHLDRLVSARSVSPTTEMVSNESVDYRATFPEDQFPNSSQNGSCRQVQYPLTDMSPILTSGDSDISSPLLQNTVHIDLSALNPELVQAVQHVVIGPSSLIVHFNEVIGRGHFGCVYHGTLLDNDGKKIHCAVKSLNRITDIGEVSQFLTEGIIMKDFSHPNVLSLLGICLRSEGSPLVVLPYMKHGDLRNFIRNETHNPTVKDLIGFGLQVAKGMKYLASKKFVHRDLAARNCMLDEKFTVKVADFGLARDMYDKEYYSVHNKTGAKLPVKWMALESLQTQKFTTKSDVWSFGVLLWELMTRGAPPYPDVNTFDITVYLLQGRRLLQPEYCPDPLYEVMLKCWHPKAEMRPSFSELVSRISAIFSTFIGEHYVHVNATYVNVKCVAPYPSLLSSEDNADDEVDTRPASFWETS

SNU-5 [2] = assay: Growth inhibition of human SNU5 cells after 72 hrs by CCK-8 assay; format: functional, cell-based; conditions: snu-5
[3] = Intrinsic clearance in human liver microsomes assessed per mg protein at 1 uM preincubated for 5 mins followed by NADPH addition measured after 5 to 30 mins by LC-MS/MS analysis; format: ADME, microsome; conditions: read-out: CLH
Procedure, shortened: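 Microsomes (0.5 mg/ml) with 1 µM compound were preincubated 5 min at 37°C in 100 mM phosphate buffer pH 7.4, then started with 1 mM NADPH. Samples were taken at 0, 5, 10 and 30 min, quenched with acetonitrile/tinidazole and run by LC-MS/MS. CLint = k / microsomal protein concentration. Midazolam was the positive control.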

CYP3A4 = CYP3A4 (Homo sapiens, UniProt P08684); assay: Reversible inhibition of CYP3A4 in human liver microsomes at 10 uM after 20 mins in presence of NADPH by LC-MS/MS analysis; format: ADME; conditions: liver microsomes
CYP3A4, sequence (P08684 whole entry): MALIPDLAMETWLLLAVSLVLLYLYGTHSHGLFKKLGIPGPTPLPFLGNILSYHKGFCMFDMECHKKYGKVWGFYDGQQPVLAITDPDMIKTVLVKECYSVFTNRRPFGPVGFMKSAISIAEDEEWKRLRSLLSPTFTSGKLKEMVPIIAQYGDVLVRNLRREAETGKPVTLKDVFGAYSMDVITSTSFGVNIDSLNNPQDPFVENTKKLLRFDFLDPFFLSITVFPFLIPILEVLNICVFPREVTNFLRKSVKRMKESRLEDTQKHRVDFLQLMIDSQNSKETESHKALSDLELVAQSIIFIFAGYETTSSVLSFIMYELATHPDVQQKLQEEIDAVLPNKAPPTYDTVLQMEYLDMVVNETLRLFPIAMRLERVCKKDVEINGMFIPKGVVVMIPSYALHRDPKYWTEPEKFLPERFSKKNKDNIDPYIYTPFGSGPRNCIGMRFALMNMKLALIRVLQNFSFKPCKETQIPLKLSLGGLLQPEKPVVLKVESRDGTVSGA

CYP2D6 = CYP2D6 (Homo sapiens, UniProt P10635); assay: Reversible inhibition of CYP2D6 in human liver microsomes at 10 uM after 20 mins in presence of NADPH by LC-MS/MS analysis; format: ADME; conditions: liver microsomes
CYP2D6, sequence (P10635 whole entry): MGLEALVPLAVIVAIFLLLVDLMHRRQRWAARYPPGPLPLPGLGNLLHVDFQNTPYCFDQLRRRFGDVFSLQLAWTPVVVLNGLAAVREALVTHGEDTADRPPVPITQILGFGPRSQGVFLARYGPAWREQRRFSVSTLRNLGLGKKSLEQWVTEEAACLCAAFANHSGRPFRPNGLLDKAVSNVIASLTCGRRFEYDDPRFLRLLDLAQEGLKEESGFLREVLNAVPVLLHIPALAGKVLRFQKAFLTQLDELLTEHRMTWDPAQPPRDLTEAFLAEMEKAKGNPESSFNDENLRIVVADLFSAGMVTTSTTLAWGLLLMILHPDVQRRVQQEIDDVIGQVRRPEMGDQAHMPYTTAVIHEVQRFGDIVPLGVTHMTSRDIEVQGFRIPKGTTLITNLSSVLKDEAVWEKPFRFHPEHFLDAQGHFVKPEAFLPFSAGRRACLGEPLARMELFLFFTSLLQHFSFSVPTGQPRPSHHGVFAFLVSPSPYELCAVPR

[4] = Half life in Sprague-Dawley rat plasma at 1 mg/kg, iv by UPLC-MS/MS analysis; format: ADME, organism-based
Procedure, shortened: (§1)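 Male Sprague-Dawley rats (180-220 g) were fasted overnight with free access to water. Dosing was intravenous (n=2) or oral at 6 mg/kg (n=3). Heparinized blood was drawn from 0 to 1440 min. Plasma was frozen at -20°C, then precipitated with acetonitrile containing internal standard, centrifuged and analysed by UPLC-MS/MS.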

[5] = Cmax in Sprague-Dawley rat plasma at 6 mg/kg, po by UPLC-MS/MS analysis; format: ADME, organism-based; set-up: dose 6 mg/kg, route oral; procedure, shortened: as §1
Rattus norvegicus = assay: Oral bioavailability in Sprague-Dawley rat plasma at 6 mg/kg by UPLC-MS/MS analysis; format: ADME, organism-based; conditions: in vivo; procedure, shortened: as §1
[6] = biological target: Platelet-derived growth factor receptor alpha (Homo sapiens, UniProt P16234); assay: Inhibition of PDGFRalpha (unknown origin) using FAM-labeled peptide as substrate preincubated for 5 to 10 mins followed by substrate/ATP addition measured after 30 to 60 mins by mobility shift assay
Platelet-derived growth factor receptor alpha, sequence (P16234 whole entry): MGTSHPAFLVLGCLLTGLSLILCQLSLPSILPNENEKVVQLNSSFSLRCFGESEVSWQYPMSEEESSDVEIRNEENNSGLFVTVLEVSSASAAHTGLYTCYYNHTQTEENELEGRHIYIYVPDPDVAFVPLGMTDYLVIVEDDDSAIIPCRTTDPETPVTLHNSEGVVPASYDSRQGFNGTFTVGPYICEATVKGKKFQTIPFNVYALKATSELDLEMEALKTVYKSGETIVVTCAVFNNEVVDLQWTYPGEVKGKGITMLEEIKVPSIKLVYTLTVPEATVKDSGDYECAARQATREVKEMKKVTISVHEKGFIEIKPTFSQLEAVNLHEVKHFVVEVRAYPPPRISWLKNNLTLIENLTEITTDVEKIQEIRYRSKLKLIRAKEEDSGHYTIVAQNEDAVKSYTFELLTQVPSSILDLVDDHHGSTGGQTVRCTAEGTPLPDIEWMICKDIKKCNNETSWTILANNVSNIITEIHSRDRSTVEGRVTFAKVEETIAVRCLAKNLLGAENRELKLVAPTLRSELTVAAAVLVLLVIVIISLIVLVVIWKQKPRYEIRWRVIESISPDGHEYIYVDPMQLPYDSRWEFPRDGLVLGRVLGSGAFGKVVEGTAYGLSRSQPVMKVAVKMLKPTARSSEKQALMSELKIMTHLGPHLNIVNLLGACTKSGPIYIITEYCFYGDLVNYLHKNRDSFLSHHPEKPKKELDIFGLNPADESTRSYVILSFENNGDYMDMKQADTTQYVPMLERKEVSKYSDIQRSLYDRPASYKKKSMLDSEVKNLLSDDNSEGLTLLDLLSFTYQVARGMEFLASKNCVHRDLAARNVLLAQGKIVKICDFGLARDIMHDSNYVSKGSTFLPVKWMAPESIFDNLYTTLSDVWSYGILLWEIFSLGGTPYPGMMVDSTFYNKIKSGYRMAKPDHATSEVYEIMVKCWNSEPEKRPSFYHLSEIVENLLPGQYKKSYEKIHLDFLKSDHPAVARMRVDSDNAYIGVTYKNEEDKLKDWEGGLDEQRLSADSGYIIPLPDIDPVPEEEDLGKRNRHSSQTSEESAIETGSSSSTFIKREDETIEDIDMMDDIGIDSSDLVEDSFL
Procedure, shortened: (§2)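 Caliper mobility-shift assay with FAM-labeled peptide substrate. Buffer: 50 mM HEPES pH 7.5, 0.0015% Brij-35, 10 mM MgCl2, 2 mM DTT, with kinase-specific enzyme levels. […] Incubation was 30-60 min at 28°C, stopped with EDTA buffer. Read-out was % conversion.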

Ephrin type-B receptor 2 = Ephrin type-B receptor 2 (Homo sapiens, UniProt P29323); assay: Inhibition of EPHB2 (unknown origin) using FAM-labeled peptide as substrate preincubated for 5 to 10 mins followed by substrate/ATP addition measured after 30 to 60 mins by mobility shift assay; procedure, shortened: as §2
[7] = biological target: Insulin-like growth factor 1 receptor (Homo sapiens, UniProt P08069); assay: Inhibition of IGF1R (unknown origin) using FAM-labeled peptide as substrate preincubated for 5 to 10 mins followed by substrate/ATP addition measured after 30 to 60 mins by mobility shift assay; procedure, shortened: as §2
Insulin-like growth factor 1 receptor, sequence (P08069 31-736 limits assumed): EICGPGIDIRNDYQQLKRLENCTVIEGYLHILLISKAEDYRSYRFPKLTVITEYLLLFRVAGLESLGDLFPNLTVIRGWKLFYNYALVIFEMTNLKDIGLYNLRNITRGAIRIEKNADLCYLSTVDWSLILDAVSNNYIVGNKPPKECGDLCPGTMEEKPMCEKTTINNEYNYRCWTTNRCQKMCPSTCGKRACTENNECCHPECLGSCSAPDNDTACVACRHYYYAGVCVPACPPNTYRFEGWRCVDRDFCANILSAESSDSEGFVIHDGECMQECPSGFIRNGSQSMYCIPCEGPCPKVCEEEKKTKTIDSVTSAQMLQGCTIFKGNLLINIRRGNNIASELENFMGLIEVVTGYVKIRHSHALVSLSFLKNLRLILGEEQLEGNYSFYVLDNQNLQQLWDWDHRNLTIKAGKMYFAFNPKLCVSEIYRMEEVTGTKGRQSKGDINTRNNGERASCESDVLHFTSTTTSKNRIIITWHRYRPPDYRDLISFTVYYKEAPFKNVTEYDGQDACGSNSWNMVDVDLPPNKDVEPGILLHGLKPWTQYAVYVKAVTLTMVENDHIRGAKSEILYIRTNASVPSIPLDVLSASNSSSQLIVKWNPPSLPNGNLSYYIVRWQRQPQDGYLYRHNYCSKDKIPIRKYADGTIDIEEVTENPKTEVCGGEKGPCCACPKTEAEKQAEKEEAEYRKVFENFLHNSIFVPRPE
Insulin-like growth factor 1 receptor, sequence (P08069 741-1367 limits assumed): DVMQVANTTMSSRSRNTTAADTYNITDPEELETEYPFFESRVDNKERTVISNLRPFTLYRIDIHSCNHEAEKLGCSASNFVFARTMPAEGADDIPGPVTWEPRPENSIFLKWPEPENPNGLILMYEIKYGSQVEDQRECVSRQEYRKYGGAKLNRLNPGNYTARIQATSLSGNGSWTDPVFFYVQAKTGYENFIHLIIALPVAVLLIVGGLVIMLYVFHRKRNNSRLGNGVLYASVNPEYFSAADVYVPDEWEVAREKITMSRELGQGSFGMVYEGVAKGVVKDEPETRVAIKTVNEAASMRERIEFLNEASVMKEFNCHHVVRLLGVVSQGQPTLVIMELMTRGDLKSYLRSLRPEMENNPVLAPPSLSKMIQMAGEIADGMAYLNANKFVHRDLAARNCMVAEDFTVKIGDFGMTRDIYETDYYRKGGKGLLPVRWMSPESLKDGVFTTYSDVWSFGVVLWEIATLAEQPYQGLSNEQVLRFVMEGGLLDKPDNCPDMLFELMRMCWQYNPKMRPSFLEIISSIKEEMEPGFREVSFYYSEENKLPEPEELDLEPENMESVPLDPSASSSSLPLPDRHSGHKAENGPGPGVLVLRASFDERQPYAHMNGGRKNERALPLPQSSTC

NCI-H1993 = assay: Antitumor activity against human NCI-H1993 cells xenografted in BALB/c athymic nude mouse assessed as tumor growth inhibition at 10 mg/kg, po administered once daily for 3 weeks; format: functional; conditions: 504 h, read-out: TGI
Procedure, shortened: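 BALB/c nude mice, 5-6 weeks old, kept under SPF conditions, received 7×10^6 NCI-H1993 cells s.c. in the right flank. At 150-250 mm³ they were sorted and randomized, n=7 per group, with vehicle controls. Dosing was oral, once daily for 3 weeks. […] Mean±SEM, Student's t-test.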

SNU-5 [8] = assay: Antitumor activity against human SNU5 cells xenografted in BALB/c athymic nude mouse assessed as percent tumor regression at 0.3 mg/kg, po administered once daily for 2 weeks; format: functional
Procedure, shortened: (§3)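 Nude BALB/c mice, 5-6 weeks old, under SPF conditions, were implanted s.c. in the right flank with 6×10^6 SNU-5 cells. Groups were sorted at 100-200 mm³, n=6, with vehicle controls. Oral dosing once daily for 2 weeks. Percent tumor regression = 100% × (treated day 0 − treated final)/treated day 0. Mean±SEM, Student's t-test.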

SNU-5 [9] = assay: Antitumor activity against human SNU5 cells xenografted in BALB/c athymic nude mouse assessed as tumor regression at 1 mg/kg, po administered once daily for 2 weeks; format: functional; procedure, shortened: as §3
SNU-5 [10] = assay: Antitumor activity against human SNU5 cells xenografted in BALB/c athymic nude mouse assessed as tumor regression at 3 mg/kg, po administered once daily for 2 weeks; format: functional; procedure, shortened: as §3
Mus musculus = assay: Toxicity in BALB/c athymic nude mouse xenografted with human NCI-H1993 cells assessed as body weight loss at 0.1 to 10 mg/kg, po administered once daily for 3 weeks; format: organism-based; conditions: in vivo, 504 h
Procedure, shortened: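 Female/male BALB/c nude mice (5-6 weeks, SPF). NCI-H1993 cells (7×10^6 in 140 µL) or SNU-5 cells (6×10^6 in 200 µL) injected s.c. into the right flank. Dosing started at mean tumour volume 150-250 mm³ (NCI-H1993) or 100-200 mm³ (SNU-5). Randomized, n = 7 (NCI-H1993) or 6 (SNU-5) per group. Oral dosing once daily; vehicle controls. Body weight and signs of toxicity monitored during treatment.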

inhibition at 10 µM (CYP2C9): < 50%
IC50 [1]: 0.6 nM
IC50 (SNU-5 [2]): 2 nM
microsomal CLint at 1 µM [3]: 5 µL/min/mg
inhibition at 20 min, 10 µM (CYP3A4): < 50%
inhibition at 20 min, 10 µM (CYP2D6): < 50%
half-life [4]: 222 min
Cmax [5]: 135 ng/mL
F (Rattus norvegicus): 12.1%
IC50 [6]: 2360 nM
IC50 (Ephrin type-B receptor 2): > 30 µM
IC50 [7]: > 30 µM
SMILES: CC(c1cc2cc(-c3cnn(C)c3)cnc2cc1F)n1nnc2ncc(-c3cnn(CCO)c3)nc21 (stereo in doubt; 14)
inhibition in vivo at 10 mg/kg (NCI-H1993): 90.8%
Activity (SNU-5 [8]): 34%
Activity (SNU-5 [9]): 79.2%
Activity (SNU-5 [10]): 87.9%
Activity (Mus musculus): Non-Toxic
